Measured values published in ChEMBL document CHEMBL4152256, “Structure-activity relationship of new antimalarial 1-aryl-3-susbtituted propanol derivatives: Synthesis, preliminary toxicity profiling, parasite life cycle stage studies, target exploration, and targeted delivery” (Eur J Med Chem, 2018).

How the values were obtained:
[1] = Genotoxicity in Salmonella typhimurium TA1535 harboring pSK1002 assessed as umu gene induction at 0.016 mg/ml in presence of Sprague-Dawley rat liver S9 fraction after by SOS/umu assay relative to control; type: toxicity, organism-based; settings: salmonella enterica subsp. enterica serovar typhimurium, read-out: FC
[2] = Genotoxicity in Salmonella typhimurium TA1535 harboring pSK1002 assessed as survival at 0.016 mg/ml in presence of Sprague-Dawley rat liver S9 fraction after by SOS/umu assay relative to control; type: toxicity, organism-based; settings: salmonella enterica subsp. enterica serovar typhimurium, read-out: Survival
[3] = Genotoxicity in Salmonella typhimurium TA1535 harboring pSK1002 assessed as umu gene induction at 0.002 mg/ml in absence of Sprague-Dawley rat liver S9 fraction after by SOS/umu assay relative to control; type: toxicity, organism-based; settings: salmonella enterica subsp. enterica serovar typhimurium, read-out: FC
[4] = tested on: Plasmodium falciparum; assay: Antiplasmodial activity against multidrug-resistant Plasmodium falciparum FCR-3 by [3H]-hypoxanthine incorporation assay; type: functional, organism-based, FCR-3/Gambia; settings: Plasmodium falciparum, FCR-3/Gambia
Method in brief: (§1)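 Blood-stage P. falciparum 3D7 and FCR-3 were tested by a modified [3H]-hypoxanthine incorporation assay. Chloroquine was the reference in all runs.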

[5] = Genotoxicity in Salmonella typhimurium TA1535 harboring pSK1002 assessed as umu gene induction at 0.063 mg/ml in presence of Sprague-Dawley rat liver S9 fraction after by SOS/umu assay relative to control; type: toxicity, organism-based; settings: salmonella enterica subsp. enterica serovar typhimurium, read-out: FC
[6] = Genotoxicity in Salmonella typhimurium TA1535 harboring pSK1002 assessed as survival at 0.001 mg/ml in presence of Sprague-Dawley rat liver S9 fraction after by SOS/umu assay relative to control; type: toxicity, organism-based; settings: salmonella enterica subsp. enterica serovar typhimurium, read-out: Survival
[7] = Genotoxicity in Salmonella typhimurium TA1535 harboring pSK1002 assessed as survival at 0.004 mg/ml in presence of Sprague-Dawley rat liver S9 fraction after by SOS/umu assay relative to control; type: toxicity, organism-based; settings: salmonella enterica subsp. enterica serovar typhimurium, read-out: Survival
[8] = Genotoxicity in Salmonella typhimurium TA1535 harboring pSK1002 assessed as umu gene induction at 0.031 mg/ml in absence of Sprague-Dawley rat liver S9 fraction after by SOS/umu assay relative to control; type: toxicity, organism-based; settings: salmonella enterica subsp. enterica serovar typhimurium, read-out: FC
[9] = Genotoxicity in Salmonella typhimurium TA1535 harboring pSK1002 assessed as survival at 0.008 mg/ml in presence of Sprague-Dawley rat liver S9 fraction after by SOS/umu assay relative to control; type: toxicity, organism-based; settings: salmonella enterica subsp. enterica serovar typhimurium, read-out: Survival
[10] = Genotoxicity in Salmonella typhimurium TA1535 harboring pSK1002 assessed as survival at 0.002 mg/ml in presence of Sprague-Dawley rat liver S9 fraction after by SOS/umu assay relative to control; type: toxicity, organism-based; settings: salmonella enterica subsp. enterica serovar typhimurium, read-out: Survival
[11] = Genotoxicity in Salmonella typhimurium TA1535 harboring pSK1002 assessed as umu gene induction at 0.008 mg/ml in presence of Sprague-Dawley rat liver S9 fraction after by SOS/umu assay relative to control; type: toxicity, organism-based; settings: salmonella enterica subsp. enterica serovar typhimurium, read-out: FC
[12] = Genotoxicity in Salmonella typhimurium TA1535 harboring pSK1002 assessed as umu gene induction at 0.031 mg/ml in presence of Sprague-Dawley rat liver S9 fraction after by SOS/umu assay relative to control; type: toxicity, organism-based; settings: salmonella enterica subsp. enterica serovar typhimurium, read-out: FC
[13] = Genotoxicity in Salmonella typhimurium TA1535 harboring pSK1002 assessed as umu gene induction at 0.001 mg/ml in presence of Sprague-Dawley rat liver S9 fraction after by SOS/umu assay relative to control; type: toxicity, organism-based; settings: salmonella enterica subsp. enterica serovar typhimurium, read-out: FC
[14] = Genotoxicity in Salmonella typhimurium TA1535 harboring pSK1002 assessed as umu gene induction at 0.008 mg/ml in absence of Sprague-Dawley rat liver S9 fraction after by SOS/umu assay relative to control; type: toxicity, organism-based; settings: salmonella enterica subsp. enterica serovar typhimurium, read-out: FC
[15] = Genotoxicity in Salmonella typhimurium TA1535 harboring pSK1002 assessed as umu gene induction at 0.004 mg/ml in absence of Sprague-Dawley rat liver S9 fraction after by SOS/umu assay relative to control; type: toxicity, organism-based; settings: salmonella enterica subsp. enterica serovar typhimurium, read-out: FC
[16] = Genotoxicity in Salmonella typhimurium TA1535 harboring pSK1002 assessed as survival at 0.002 mg/ml in absence of Sprague-Dawley rat liver S9 fraction after by SOS/umu assay relative to control; type: toxicity, organism-based; settings: salmonella enterica subsp. enterica serovar typhimurium, read-out: Survival
[17] = Cytotoxicity against human HepG2A16 cells by MTT assay; type: cell-based
Method in brief: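 MTT viability assay on HepG2-A16 cells, giving CC50 values.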

[18] = Genotoxicity in Salmonella typhimurium TA1535 harboring pSK1002 assessed as survival at 0.063 mg/ml in absence of Sprague-Dawley rat liver S9 fraction after by SOS/umu assay relative to control; type: toxicity, organism-based; settings: salmonella enterica subsp. enterica serovar typhimurium, read-out: Survival
[19] = Genotoxicity in Salmonella typhimurium TA1535 harboring pSK1002 assessed as umu gene induction at 0.004 mg/ml in presence of Sprague-Dawley rat liver S9 fraction after by SOS/umu assay relative to control; type: toxicity, organism-based; settings: salmonella enterica subsp. enterica serovar typhimurium, read-out: FC
[20] = Genotoxicity in Salmonella typhimurium TA1535 harboring pSK1002 assessed as umu gene induction at 0.016 mg/ml in absence of Sprague-Dawley rat liver S9 fraction after by SOS/umu assay relative to control; type: toxicity, organism-based; settings: salmonella enterica subsp. enterica serovar typhimurium, read-out: FC
[21] = Genotoxicity in Salmonella typhimurium TA1535 harboring pSK1002 assessed as survival at 0.016 mg/ml in absence of Sprague-Dawley rat liver S9 fraction after by SOS/umu assay relative to control; type: toxicity, organism-based; settings: salmonella enterica subsp. enterica serovar typhimurium, read-out: Survival
[22] = Genotoxicity in Salmonella typhimurium TA1535 harboring pSK1002 assessed as umu gene induction at 0.001 mg/ml in absence of Sprague-Dawley rat liver S9 fraction after by SOS/umu assay relative to control; type: toxicity, organism-based; settings: salmonella enterica subsp. enterica serovar typhimurium, read-out: FC
[23] = tested on: Plasmodium falciparum; assay: Antiplasmodial activity against chloroquine-sensitive Plasmodium falciparum 3D7 by [3H]-hypoxanthine incorporation assay; type: functional, organism-based; method in brief: as §1
[24] = Genotoxicity in Salmonella typhimurium TA1535 harboring pSK1002 assessed as umu gene induction at 0.002 mg/ml in presence of Sprague-Dawley rat liver S9 fraction after by SOS/umu assay relative to control; type: toxicity, organism-based; settings: salmonella enterica subsp. enterica serovar typhimurium, read-out: FC
[25] = Genotoxicity in Salmonella typhimurium TA1535 harboring pSK1002 assessed as umu gene induction at 0.063 mg/ml in absence of Sprague-Dawley rat liver S9 fraction after by SOS/umu assay relative to control; type: toxicity, organism-based; settings: salmonella enterica subsp. enterica serovar typhimurium, read-out: FC
[26] = Selectivity index, ratio of CC50 for human HepG2A16 cells by MTT assay to IC50 for multidrug-resistant Plasmodium falciparum FCR-3; type: toxicity
Method in brief: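 HepG2-A16 human hepatoma cells were tested by MTT viability assay to give CC50. Blood-stage activity was measured against the multidrug-resistant P. falciparum FCR-3 strain by [3H]-hypoxanthine incorporation to give IC50. SI = CC50 HepG2 / FCR-3 IC50.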

[27] = Genotoxicity in Salmonella typhimurium TA1535 harboring pSK1002 assessed as umu gene induction at 0.125 mg/ml in absence of Sprague-Dawley rat liver S9 fraction after by SOS/umu assay relative to control; type: toxicity, organism-based; settings: salmonella enterica subsp. enterica serovar typhimurium, read-out: FC
[28] = Genotoxicity in Salmonella typhimurium TA1535 harboring pSK1002 assessed as survival at 0.125 mg/ml in presence of Sprague-Dawley rat liver S9 fraction after by SOS/umu assay relative to control; type: toxicity, organism-based; settings: salmonella enterica subsp. enterica serovar typhimurium, read-out: Survival
[29] = Genotoxicity in Salmonella typhimurium TA1535 harboring pSK1002 assessed as umu gene induction at 0.125 mg/ml in presence of Sprague-Dawley rat liver S9 fraction after by SOS/umu assay relative to control; type: toxicity, organism-based; settings: salmonella enterica subsp. enterica serovar typhimurium, read-out: FC

| Compound | fold induction at 0.016 mg/ml [1] | viability at 0.016 mg/ml [2] | fold induction at 0.002 mg/ml [3] | IC50 [4] | fold induction at 0.063 mg/ml [5] | viability at 0.001 mg/ml [6] | viability at 0.004 mg/ml [7] | fold induction at 0.031 mg/ml [8] | viability at 0.008 mg/ml [9] | viability at 0.002 mg/ml [10] | fold induction at 0.008 mg/ml [11] | fold induction at 0.031 mg/ml [12] | fold induction at 0.001 mg/ml [13] | fold induction at 0.008 mg/ml [14] | fold induction at 0.004 mg/ml [15] | viability at 0.002 mg/ml [16] | viability at 0.063 mg/ml [18] | fold induction at 0.004 mg/ml [19] | fold induction at 0.016 mg/ml [20] | viability at 0.016 mg/ml [21] | other results |
| --- | --- | --- | --- | --- | --- | --- | --- | --- | --- | --- | --- | --- | --- | --- | --- | --- | --- | --- | --- | --- | --- |
| OC(CCN1CCN(C(c2ccccc2)c2ccccc2)CC1)c1ccc(F)c2ccccc12 (stereo not given) | 0.7 | 99.6% | 0.8 | 330 nM | 1.5 | 108% | 111% | 1 | 143% | 114% | 0.4 | 1.2 | 0.9 | 1.4 | 1.3 | 77.8% | 141% | 0.8 | 1.4 | 86.3% | CC50 ([17]; HepG2A16 cells): 19900 nM; fold induction at 0.001 mg/ml [22]: 0.6; IC50 ([23]; Plasmodium falciparum, 3D7): 620 nM; fold induction at 0.002 mg/ml [24]: 0.8; fold induction at 0.063 mg/ml [25]: 0.8; selectivity ratio ([26]; HepG2A16 cells, read-out: Ratio CC50/IC50): 60 |
| OC(CCN1CCN(c2ccccc2C(F)(F)F)CC1)c1ccc(F)c2ccccc12 (stereo in doubt; 55) | 1.1 | 73.9% | 0.8 | 150 nM | 0.8 | 106% | 108% | 0.4 | 121% | 120% | 0.2 | 0.7 | 0.3 | 0.9 | 1.1 | 51.4% | 138% | 0.5 | 0.6 | 94.7% | fold induction at 0.125 mg/ml [27]: 0.3; viability at 0.125 mg/ml [28]: 100%; CC50 [17]: 27500 nM; fold induction at 0.001 mg/ml [22]: 0.7; IC50 [23]: 160 nM; fold induction at 0.125 mg/ml [29]: 0.7; fold induction at 0.002 mg/ml [24]: 0.5; fold induction at 0.063 mg/ml [25]: 0.2; Ratio CC50/IC50 [26]: 183 |
